Screening data as filed in PubChem BioAssay.
S1P4 agonist – human S1P4 receptor agonism. activation, % at 4.98 µM. 220,000 tested, 0.35% active. O95977. S1P4-expressing cell line, agonist reporter assay; in the data active = activation above about 11%
S1P3 antag – antagonists of human S1P3 receptor; CHO S1P3 NFAT-BLA reporter, FRET fluorescence, antagonist mode; inhibition, % at 4.98 µM; 170,000 tested, 0.27% active;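 active = inhibition above the plate cutoff, the mean inhibition of test wells on that plate plus 3 SD, cut at about 28% in these data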;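 note: cells challenged with S1P at its EC80 of 0.8 µM; blue over green emission ratio from cleaved BLA substrate after 4 h stimulation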
Target sequence (Q99500 whole entry, looked up): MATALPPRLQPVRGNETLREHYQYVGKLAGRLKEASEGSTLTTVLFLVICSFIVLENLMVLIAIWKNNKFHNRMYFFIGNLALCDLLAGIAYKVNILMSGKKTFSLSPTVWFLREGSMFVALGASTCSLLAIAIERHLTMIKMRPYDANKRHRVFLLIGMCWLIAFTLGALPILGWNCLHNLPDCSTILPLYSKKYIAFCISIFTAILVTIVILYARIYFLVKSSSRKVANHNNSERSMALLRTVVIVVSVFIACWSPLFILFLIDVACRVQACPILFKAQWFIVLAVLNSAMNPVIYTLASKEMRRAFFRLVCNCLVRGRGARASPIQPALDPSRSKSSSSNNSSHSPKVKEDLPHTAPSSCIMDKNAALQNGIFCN
S1P4 antagonist – blocks the human S1P4 receptor; inhibition, % at 4.98 µM; O95977; AID 1510; 220,000 tested, 0.26% active; S1P4-expressing cells, antagonist mode, reporter read-out; in the data active = inhibition above about 29%
Mdm2 ligase inh – Mdm2 E3 ligase (human) inhibition; Q00987; cell-based MDM2 ubiquitination luciferase reporter, 2 h; 0 = plate control, 100 = twice control, blank-subtracted; signal enhancement, % at 5 µM; 210,000 tested, 0.11% active; AID 1230;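 active = signal enhancement of 30% or more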;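 note: luminescence tracks abundance of the self-degrading MDM2-luciferase fusion protein; higher signal means inhibition of MDM2 E3 ligase activity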
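Assay system: stable mammalian line carrying autodegrading MDM2–luciferase fusion reporter; amount: 2000 cells seeded into each well; buffer or medium: DMEM; benchmarks: plate control and blank wells; signal: luciferase luminescence; timing: 2 h compound exposure at 37 °C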
Biofilm kill mix – mixture kills Candida albicans biofilm cells; 120,000 tested, 0.02% active; inhibition, % at 7.6 µM; C. albicans biofilm persisters + clotrimazole, fluorescence viability; primary screen in compound mixtures of four per well;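 note: compounds exposed to preformed 24 h biofilms for 48 h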
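Assay system: C. albicans biofilms / Medium: RPMI/MOPS medium, pH 7.0 / Schedule: biofilm formation 24 h, compound exposure 48 h, 37 °C / Measured by: Alamar Blue fluorescence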
S1P4 agonist cf – human S1P4 agonism, confirmation; shares compounds with S1P4 agonist; S1P4 agonist cell-based reporter assay; activation, % at 4.98 µM; 740 tested, 7% active; AID 1523; in the data active = activation above about 12%
S1P1 ag – human S1P1 agonism as S1P4 agonist counter-screen; shares compounds with S1P4 agonist; S1P1 agonist cell-based assay, activation; activation, % at 4.98 µM; 740 tested, 4% active; AID 1563; in the data active = activation above about 21%
Hits are given with their value. A selection: hits, their analogues and other compounds. The true share with any hit is near 0.9%.

`COc1ccc(CC(=O)NNC(=O)CCc2ccccc2)cc1OC` gave S1P4 agonist inactive, S1P3 antag inactive, S1P4 antagonist inactive, Mdm2 ligase inh inactive and Biofilm kill mix inactive.
Screening C=Cn1cc[n+](CC(=O)c2ccc(C)cc2)c1 returned S1P4 agonist 18, S1P3 antag inactive, S1P4 antagonist inactive, Mdm2 ligase inh inactive, Biofilm kill mix inactive, S1P4 agonist cf inactive and S1P1 ag inactive.
Screening Cc1cc(C)c(NC(=S)NC(CO)(CO)CO)c(C)c1 returned S1P4 agonist inactive, S1P3 antag inactive, S1P4 antagonist inactive, Mdm2 ligase inh inactive and Biofilm kill mix inactive.
O=C(Nc1ccc2c(c1)OCO2)N1CCCC1 was read as S1P4 agonist 45.6, S1P3 antag inactive, S1P4 antagonist inactive, Mdm2 ligase inh inactive, Biofilm kill mix inactive, S1P4 agonist cf inactive and S1P1 ag inactive.
For COCCNC(=S)Nc1ccc2nsnc2c1 the results were S1P4 agonist 12, S1P3 antag inactive, S1P4 antagonist inactive, Mdm2 ligase inh inactive, Biofilm kill mix inactive, S1P4 agonist cf inactive and S1P1 ag inactive.
`C=CCOc1ccc(/C=N/N2C(=O)C(CC(=O)Nc3ccc(F)cc3F)SC2=NC)cc1` (centres undefined) gave S1P4 agonist inactive, S1P3 antag inactive, S1P4 antagonist inactive, Mdm2 ligase inh inactive and Biofilm kill mix inactive.
`Cc1cc(NC(=O)C2C3C(=O)N(Cc4ccc(Cl)cc4)C(C(=O)NCc4ccccc4)C34C=CC2(C)O4)no1` (centres undefined) gave S1P4 agonist 18, S1P4 antagonist inactive, Mdm2 ligase inh inactive, S1P4 agonist cf inactive and S1P1 ag inactive.
Screening COc1ccc(C2/C=C\CN(C(=O)C3CCCC3)CC(=O)N2Cc2ccc(F)cc2)cc1 (centres undefined) returned Mdm2 ligase inh inactive and Biofilm kill mix inactive.
Screening CCCCC(CCC(=O)Nc1cc([N+](=O)[O-])ccc1O)C(=O)O (centres undefined) returned S1P4 agonist inactive, S1P3 antag inactive, S1P4 antagonist inactive and Biofilm kill mix inactive.
CC(=O)Nc1ccc(NC(=O)c2oc3cc(C)c(C)cc3c2C)cc1 was read as S1P4 agonist 12, S1P3 antag inactive, S1P4 antagonist inactive, Mdm2 ligase inh inactive, S1P4 agonist cf inactive and S1P1 ag inactive.
`CCCNC(=O)Cn1nc([N+](=O)[O-])c([N+](=O)[O-])c1C` gave S1P4 agonist 14, S1P3 antag inactive, S1P4 antagonist inactive, Mdm2 ligase inh inactive, Biofilm kill mix inactive, S1P4 agonist cf inactive and S1P1 ag inactive.
Screening CSc1cccc(CN2CCCC(CO)(Cc3cccc(Cl)c3)C2)c1 (centres undefined) returned S1P4 agonist inactive, S1P3 antag inactive, S1P4 antagonist inactive, Mdm2 ligase inh inactive and Biofilm kill mix inactive.
`COC(=O)c1c(-n2c(C)cc(C=O)c2C)sc2c1CCCC2` gave S1P4 agonist 12, S1P4 antagonist inactive, Mdm2 ligase inh inactive, S1P4 agonist cf 15 and S1P1 ag inactive.
For CN(C)N1C(N)=C(C#N)C(c2cccnc2)C2=C1CCCC2=O (centres undefined) the results were S1P4 agonist inactive, S1P3 antag inactive, S1P4 antagonist inactive, Mdm2 ligase inh inactive and Biofilm kill mix inactive.
CCOC(=O)Cn1nc(C)c(NC(=O)COc2cccc(Cl)c2)c1C was read as S1P4 agonist 12, S1P3 antag inactive, S1P4 antagonist inactive, Mdm2 ligase inh inactive, Biofilm kill mix inactive, S1P4 agonist cf inactive and S1P1 ag inactive.
`Cc1cccc(C(=O)NNc2ncnc3c2cnn3C)c1` gave S1P4 agonist 15, S1P3 antag inactive, S1P4 antagonist inactive, Mdm2 ligase inh inactive, Biofilm kill mix inactive, S1P4 agonist cf inactive and S1P1 ag inactive.
`CCOc1ccc(NC(=O)c2ccccn2)cc1` gave S1P4 agonist inactive, S1P3 antag inactive, S1P4 antagonist inactive, Mdm2 ligase inh inactive and Biofilm kill mix inactive.
Screening CCOC(=O)C1=C(N)Oc2c(oc(CO)cc2=O)C1c1ccc(F)cc1 (centres undefined) returned S1P4 agonist inactive, S1P4 antagonist inactive, Mdm2 ligase inh inactive and Biofilm kill mix inactive.
For O=C(N/N=C/c1cn(-c2cccs2)nc1-c1ccccc1)c1ccccc1Br the results were S1P4 agonist 11.0, S1P3 antag inactive, S1P4 antagonist inactive, Mdm2 ligase inh inactive, Biofilm kill mix inactive, S1P4 agonist cf inactive and S1P1 ag inactive.
